High-throughput results from PubChem BioAssay.
TAAR1 ag – agonists of human TAAR1 | Q96RJ0 | CHO RD-HGA16 TAAR1, Fluo-8 calcium fluorescence; vehicle wells 0%, saturating PEA agonist 100% | activation, % at 3 µM | hit rate 0.99% among 360,000 | AID 624467;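 active = activation above the mean activation of all test compounds in the run plus 3 SD, cut at about 38% in these data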
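System: CHO-derived RD-HGA16 cells with stable Gα16 and human TAAR1 / Times: 17-24 h plating, Fluo-8 75 min 37 °C, 30 min RT / Technique: calcium-sensitive Fluo-8 signal, excitation 470-495, emission 515-575 nm / Measure: % activation relative to PEA EC100 response / Benchmarks: DMSO and PEA EC100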
MC4R antagonist – human MC4R antagonism in cAMP assay | P32245 | MC4R-expressing cells, MTII-stimulated cAMP, LANCE TR-FRET | inhibition, % at 6.5 µM | hit rate 0.48% among 360,000 | AID 540295;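 active = inhibition above its plate's cutoff, the mean of tested wells on that plate plus 3 SD, cut at about 29% in these data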;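 also: 0% = Melanotan II alone and 100% = Melanotan II plus saturating MCL0020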
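Assay system: U2OS-MC4R stable cell line; Also added: Melanotan II; Technique: Eu-cAMP/anti-cAMP TR-FRET, emission 671 nm; Times: 30-min compound, 1-h challenge, 1-h detection, room temperature.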
TAAR1 antagonist – antagonists of human TAAR1 | inhibition, % at 3 µM | hit rate 1.5% among 360,000 | AID 624466 | CHO RD-HGA16 TAAR1, Fluo-8 calcium fluorescence, antagonist;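 active = inhibition above a per-plate cutoff, the mean inhibition of test compounds on that plate plus 3 SD, cut at about 49% in these data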;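 also: 0% = DMSO plus EC80 beta-PEA response and 100% = DMSO alone without agonist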
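Test system – hTAAR1-expressing CHO RD-HGA16 cells, Gα16-coupled · Reagent – β-PEA at EC80 concentration, post-compound challenge · Compound dosing – 3 µM, single point · Timing – 140 s kinetic read after compound, 140 s after agonist · Detection – Fluo-8 intracellular calcium dye fluorescence, real-time kinetic reads · Control set – DMSO and EC80 PEA controls · Repeats – n of 1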
m5-HT2A agonist – mouse HTR2A agonism via beta-arrestin recruitment; AID 624169; CHO-K1 mHTR2A beta-arrestin complementation, luminescence; percent of 30 µM serotonin response; activation, % at 7.6 µM; hit rate 0.66% among 360,000; P35363;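 active = activation above a run cutoff, the mean activation of all tested compounds plus 3 SD, cut at about 14% in these data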;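 also: 0% = plate median of compound wells and 100% = 30 µM serotonin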
Target sequence (P35363 whole entry, looked up): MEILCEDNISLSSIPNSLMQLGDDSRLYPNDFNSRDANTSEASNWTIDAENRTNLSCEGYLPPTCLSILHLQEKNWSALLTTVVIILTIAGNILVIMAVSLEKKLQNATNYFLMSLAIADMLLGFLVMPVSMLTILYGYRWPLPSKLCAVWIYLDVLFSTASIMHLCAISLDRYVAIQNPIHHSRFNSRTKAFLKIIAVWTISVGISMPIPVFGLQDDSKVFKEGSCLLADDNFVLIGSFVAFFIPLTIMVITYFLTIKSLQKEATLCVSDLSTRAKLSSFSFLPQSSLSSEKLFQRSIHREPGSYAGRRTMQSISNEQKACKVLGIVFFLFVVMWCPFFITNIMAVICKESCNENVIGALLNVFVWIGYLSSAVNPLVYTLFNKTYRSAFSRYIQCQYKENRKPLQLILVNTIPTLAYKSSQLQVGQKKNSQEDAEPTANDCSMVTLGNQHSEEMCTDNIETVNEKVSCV
MC4R ag barr – agonists of human melanocortin 4 receptor (MC4R) beta-arrestin; P32245; U2OS MC4R beta-arrestin complementation, luminescence; percent of melanotan II response, DMSO zero; activation, % at 8.9 µM; hit rate 0.98% among 360,000; AID 540308;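 active = activation above a per-plate cutoff, the mean activation of sample wells on that plate plus 3 SD, cut at about 8% in these data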
B2AR ag – agonists of human beta-2 adrenergic receptor inducing internalization | hit rate 0.43% among 340,000 | Am2.2-beta2AR cells, FAP receptor internalization, flow cytometry | response, % (no concentration beside the values) | P07550;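 active = response above a set limit, near 3 SD of response in nonfluorescent compounds, cut at about 42% in these data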
TAAR1 ag confirm – confirmation of human TAAR1 agonists; shares compounds with TAAR1 ag; CHO RD-HGA16 TAAR1, Fluo-8 calcium fluorescence; scaled: DMSO 0%, maximal phenethylamine 100%; activation, % at 3 µM; hit rate 82% among 2,400; AID 651783;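 active = activation above a cutoff set at the run's mean compound activation plus 3 SD, cut at about 39% in these data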
Ga16 ag counter – nonselective agonism, TAAR1 counter-screen | CHO-Ga16 parental, Fluo-8 calcium fluorescence; normalized to maximal ATP response, DMSO zero | hit rate 50% among 2,400 | shares compounds with TAAR1 ag | activation, % at 3 µM;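 active = activation above the run cutoff, the mean activation over all tested wells plus 3 SD, cut at about 12% in these data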;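 also: 0% = DMSO wells and 100% = maximal ATP response on the peak over basal ratio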
TAAR1 desensitize – counter-screen for human TAAR1 agonists: agonists that desensitize TAAR1; shares compounds with TAAR1 ag; CHO RD-HGA16 hTAAR1, Fluo-8 calcium, beta-PEA response inhibition; hit rate 46% among 2,400; AID 651951; inhibition, % at 3 µM;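 active = inhibition above the run cutoff, the mean inhibition of all test compounds plus 3 SD, cut at about 49% in these data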;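 also: beta-PEA stimulus applied at its EC80; loss of beta-PEA calcium signal after compound pretreatment read as receptor desensitization; 0% = DMSO with beta-PEA at EC80 and 100% = DMSO alone without agonist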
Ga16 nonsel ant – counter-screen for TAAR1 agonists: nonselective Ga16 antagonists | shares compounds with TAAR1 ag | CHO-Ga16 ATP-induced calcium, Fluo-8 fluorescence | inhibition, % at 3 µM | hit rate 39% among 2,400 | AID 651952;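 active = inhibition above the plate's mean compound inhibition plus 3 SD, computed per plate, cut at about 22% in these data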;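 also: 0% = EC80 ATP with DMSO and 100% = DMSO wells without ATP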
* hit, by the source's call. Most compounds without a hit are left out; they make up all but 4.3% or so of the library.

CCOC(=O)c1c(C)[nH]c(C)c1S(=O)(=O)NCC(=O)Nc1ccccn1 was read as TAAR1 ag 2, MC4R antagonist 21, TAAR1 antagonist -24, m5-HT2A agonist 8, MC4R ag barr -1 and B2AR ag -2.
`c1ccc2c(c1)CCN(c1nc3cc4c(cc3s1)OCO4)C2` gave TAAR1 ag 85*, MC4R antagonist 1, TAAR1 antagonist 61*, m5-HT2A agonist -5, MC4R ag barr -1, B2AR ag 4, TAAR1 ag confirm 89*, Ga16 ag counter 0, TAAR1 desensitize 82* and Ga16 nonsel ant 9.
Screening O=C(COC(=O)COc1ccc(Cl)cc1Cl)NC1CCCC1 returned TAAR1 ag 2, MC4R antagonist 12, TAAR1 antagonist -16, m5-HT2A agonist -4, MC4R ag barr -2 and B2AR ag 2.
For O=C(N[C@@H](Cc1cccnc1)C(=O)N1CCC[C@H]1C(=O)NCCc1ccccc1Cl)c1ccc(Cl)c(Cl)c1 the results were TAAR1 ag 71*, TAAR1 antagonist 91*, TAAR1 ag confirm 84*, Ga16 ag counter 5, TAAR1 desensitize 103* and Ga16 nonsel ant 21.
COc1ccc(Br)cc1CSC(=N)N was read as TAAR1 ag 46*, MC4R antagonist -2, TAAR1 antagonist 16, m5-HT2A agonist -6, MC4R ag barr -2, B2AR ag 1, TAAR1 ag confirm 71*, Ga16 ag counter 4, TAAR1 desensitize 42 and Ga16 nonsel ant 9.
Screening Oc1ccc(Br)cc1/C=N/NC(=S)NCCc1ccccc1 returned TAAR1 ag 58*, MC4R antagonist -2, TAAR1 antagonist 21, m5-HT2A agonist -2, MC4R ag barr 2, B2AR ag -3, TAAR1 ag confirm 74*, Ga16 ag counter 41*, TAAR1 desensitize 45 and Ga16 nonsel ant 47*.
Cc1cc(OCC(=O)NNC(=S)NC(=O)c2ccc(Br)o2)ccc1Cl was read as TAAR1 ag 121*, MC4R antagonist -2, TAAR1 antagonist 66*, m5-HT2A agonist 5, MC4R ag barr -6, B2AR ag 1, TAAR1 ag confirm 98*, Ga16 ag counter 73*, TAAR1 desensitize 75* and Ga16 nonsel ant 56*.
For Cc1cc(OCC(=O)Nc2ccc3oc(=O)ccc3c2)ccc1Cl the results were TAAR1 ag 1, MC4R antagonist 8, TAAR1 antagonist -7, m5-HT2A agonist -9, MC4R ag barr 0 and B2AR ag -1.
`CC1(c2ccccc2)NC(=O)N(CC(=O)Nc2ccc([N+](=O)[O-])cc2)C1=O` (configuration not stated) gave TAAR1 ag 2, MC4R antagonist 12, TAAR1 antagonist 1, m5-HT2A agonist -1, MC4R ag barr 0 and B2AR ag -6.
`Cn1cc(CCOCc2ccccc2)c2ccccc21` gave TAAR1 ag -1 and TAAR1 antagonist -13.
For Cc1ccc(NC(=O)c2ccc(Cl)c(S(=O)(=O)N3CCCCC3)c2)nc1 the results were TAAR1 ag 2, MC4R antagonist 0, TAAR1 antagonist 1, m5-HT2A agonist 4, MC4R ag barr -2 and B2AR ag -5.
Screening COc1cc2nc(/C=C/c3ccc(N(C)C)cc3)sc2cc1SC returned TAAR1 ag 101*, MC4R antagonist 2, TAAR1 antagonist 52*, m5-HT2A agonist 3, MC4R ag barr 4, B2AR ag -267, TAAR1 ag confirm 46*, Ga16 ag counter 93*, TAAR1 desensitize 67* and Ga16 nonsel ant 87*.
`COc1ccccc1CNC(=O)CC1C(=O)NCCN1C1Cc2ccccc2C1` (configuration not stated) gave TAAR1 ag 70*, MC4R antagonist 2, TAAR1 antagonist 19, m5-HT2A agonist 5, MC4R ag barr -3, B2AR ag -3, TAAR1 ag confirm 72*, Ga16 ag counter 5, TAAR1 desensitize 3 and Ga16 nonsel ant -2.
CN(C)Cc1ccccc1-c1cccc2nccn12 was read as TAAR1 ag 2, MC4R antagonist 3, TAAR1 antagonist -20, m5-HT2A agonist 4 and MC4R ag barr 1.
COc1ccccc1NC(=S)N1CCN(c2cccc(C)c2C)CC1 was read as TAAR1 ag -2, MC4R antagonist 13, TAAR1 antagonist 13, m5-HT2A agonist -2, MC4R ag barr 1 and B2AR ag 2.
Screening Cc1ccc(OCCNC(=O)[C@@H](Cc2ccccc2)NC(=O)[C@H]2O[C@@H](n3ccc(=O)[nH]c3=O)[C@H](O)[C@@H]2O)cc1C returned TAAR1 ag 5 and TAAR1 antagonist -22.
Cc1cc(N2CCN(CC(C)(C)O)C[C@H]2C)ccc1N1CCN(CC(C)(C)O)[C@H](C)C1 was read as TAAR1 ag 1 and TAAR1 antagonist -11.
For COc1ccccc1NC(=O)C(=O)c1cn(CC(=O)N2CCOCC2)c2ccccc12 the results were TAAR1 ag 15, MC4R antagonist 11, TAAR1 antagonist -9, m5-HT2A agonist -3, MC4R ag barr -2 and B2AR ag 3.
Screening COc1cccc(CNC(=O)[C@H]2CCCN2C(=O)[C@H]2CCCN2C(=O)c2cccs2)c1 returned TAAR1 ag 0 and TAAR1 antagonist -11.
